In ChEMBL document CHEMBL4304834, “3-Amino-chromanes and Tetrahydroquinolines as Selective 5-HT2B, 5-HT7, or σ1 Receptor Ligands” (ACS Med Chem Lett, 2019) one finds Ratio Ki and Activity data, which are given here for one compound.

The species named for assay [1] is Homo sapiens. Kind of assay: Selectivity index, ratio of Ki for human recombinant sigma2 receptor to Ki for human recombinant sigma1 receptor. The method in brief: (§1)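 Both Ki values in each ratio come from NIMH Psychoactive Drug Screening Program radioligand binding. […] Other targets were given full binding curves, measured in triplicate, and Ki was taken from a sigmoidal curve fit. Some values were repeated in duplicate or triplicate independent experiments.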

In another assay the test system is 661W. Kind of assay: Cytoprotective activity in mouse 661W cells assessed as inhibition of t-BHP induced oxidative stress by measuring increase in cell viability after 24 hrs by MTT assay. The assay is classed as functional, cell-based.
Assay [2] in a line: Selectivity index, ratio of Ki for rat brain GABAA receptor to Ki for human recombinant sigma1 receptor. Put shortly: as §1
Assay [3] is filed under the species Homo sapiens. Kind of assay: Selectivity index, ratio of Ki for human recombinant 5-HT1B receptor to Ki for human recombinant sigma1 receptor.
The species entered for assay [4] is Homo sapiens. Kind of assay: Selectivity index, ratio of Ki for human recombinant adrenergic Alpha1D receptor to human recombinant sigma1 receptor. Put shortly:
as §1

Bounds are passed on as bounds.

Take `COc1cc(OC)c2c(c1)OC[C@@]1(C)NCC[C@@H]21` (racemic): the Ratio Ki is over 200 in the assay listed under Homo sapiens [1], over 20 in assay [2], over 20 in the assay filed under Homo sapiens [3] and over 20 in the assay filed under Homo sapiens [4]. Also, the Activity entry with 661W was “Dose-dependent effect”.
